Experiment [1] has as its target T1, G-protein coupled bile acid receptor 1 (Mus musculus) (UniProt Q80SS6).
T1 sequence (whole entry): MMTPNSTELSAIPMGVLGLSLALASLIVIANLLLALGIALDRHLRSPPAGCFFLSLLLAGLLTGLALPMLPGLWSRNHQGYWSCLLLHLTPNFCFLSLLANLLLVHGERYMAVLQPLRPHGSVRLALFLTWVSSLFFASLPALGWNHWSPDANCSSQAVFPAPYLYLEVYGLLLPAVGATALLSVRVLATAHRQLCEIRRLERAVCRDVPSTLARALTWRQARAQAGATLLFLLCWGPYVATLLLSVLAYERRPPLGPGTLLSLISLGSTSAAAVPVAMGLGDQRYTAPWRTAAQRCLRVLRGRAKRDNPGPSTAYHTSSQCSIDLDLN
Kind of experiment: Agonist activity at GP-BAR1 in mouse GLUTag cells assessed as increase in intracellular cAMP level. The class given is functional, cell-based. Put shortly:
(§1)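 GLUTag enteroendocrine cells measuring intracellular cAMP generation and GLP-1 released into supernatant. Values are the mean ± SE of four to five experiments; significance is versus untreated cells.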

Experiment [2] concerns the target T2, G-protein coupled bile acid receptor 1 (Homo sapiens, UniProt Q8TDU6).
T2 sequence (Q8TDU6 whole entry): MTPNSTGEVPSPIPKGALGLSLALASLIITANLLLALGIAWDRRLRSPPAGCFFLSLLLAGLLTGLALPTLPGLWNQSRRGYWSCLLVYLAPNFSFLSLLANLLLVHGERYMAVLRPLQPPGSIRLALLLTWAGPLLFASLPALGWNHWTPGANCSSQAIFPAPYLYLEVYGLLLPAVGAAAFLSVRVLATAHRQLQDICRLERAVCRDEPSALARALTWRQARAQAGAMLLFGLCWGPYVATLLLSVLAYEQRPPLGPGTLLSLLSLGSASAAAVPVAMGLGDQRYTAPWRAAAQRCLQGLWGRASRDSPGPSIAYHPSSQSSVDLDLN
Briefly: Transactivation of human GP-BAR1 transfected in HEK293T cells assessed as induction of intracellular cAMP production after 18 hrs by cAMP responsive element containing luciferase reporter gene assay. The class given is functional, cell-based, HEK-293T. Put shortly: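 Concentration–response in GP-BAR1/CRE-luciferase transfected HEK-293T: 0.1, 1 and 10 μM for 18 h, with TLCA 10 μM positive control. Renilla-normalized luciferase used to calculate EC50.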

The target in experiment [3] is T1, G-protein coupled bile acid receptor 1 (Mus musculus). Kind of experiment: Agonist activity at GP-BAR1 in mouse GLUTag cells assessed as increase in GLP-1 release. Format: cell-based. Put shortly:
as §1

The target of experiment [4] is T3, Bile acid receptor (Homo sapiens, UniProt Q96RI1).
T3 sequence (Q96RI1 whole entry): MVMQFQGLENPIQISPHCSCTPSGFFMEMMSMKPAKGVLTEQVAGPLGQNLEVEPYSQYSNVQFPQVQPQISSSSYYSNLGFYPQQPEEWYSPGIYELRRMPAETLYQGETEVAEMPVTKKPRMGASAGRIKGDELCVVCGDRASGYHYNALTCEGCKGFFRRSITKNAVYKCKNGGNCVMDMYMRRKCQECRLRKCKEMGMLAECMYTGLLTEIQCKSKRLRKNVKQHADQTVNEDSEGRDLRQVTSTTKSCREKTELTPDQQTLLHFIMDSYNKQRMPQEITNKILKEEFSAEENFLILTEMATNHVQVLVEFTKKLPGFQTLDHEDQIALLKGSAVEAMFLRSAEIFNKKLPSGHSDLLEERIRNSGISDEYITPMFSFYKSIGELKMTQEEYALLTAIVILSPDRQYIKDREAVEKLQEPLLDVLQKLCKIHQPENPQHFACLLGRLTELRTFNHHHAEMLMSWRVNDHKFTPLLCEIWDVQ
Kind of experiment: Transactivation of human FXR transfected in human HepG2 cells by beta-galactosidase reporter gene assay. Format: cell-based. Put shortly: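 FXR/RXR/β-gal/IR1-luciferase transfected HepG2 cells treated with 0.01, 0.1, 1 and 10 μM; CDCA 10 μM positive control. β-gal-normalized luciferase used to calculate EC50.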

Experiment [5] has as its system Hepatocyte. Briefly: Upregulation of BESP mRNA expression in mouse primary hepatocytes isolated from FXR deficient mouse. The class given is functional, cell-based. Summed up:
(§2)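 Hepatocytes from wild-type or FXR−/− mice were analysed by real-time PCR for BSEP mRNA, as a measure of FXR-dependent target gene induction. Data are the mean SE of four experiments.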

Experiment [6] deals with T4, Bile acid receptor (Mus musculus) (UniProt Q60641).
T4 sequence (whole entry): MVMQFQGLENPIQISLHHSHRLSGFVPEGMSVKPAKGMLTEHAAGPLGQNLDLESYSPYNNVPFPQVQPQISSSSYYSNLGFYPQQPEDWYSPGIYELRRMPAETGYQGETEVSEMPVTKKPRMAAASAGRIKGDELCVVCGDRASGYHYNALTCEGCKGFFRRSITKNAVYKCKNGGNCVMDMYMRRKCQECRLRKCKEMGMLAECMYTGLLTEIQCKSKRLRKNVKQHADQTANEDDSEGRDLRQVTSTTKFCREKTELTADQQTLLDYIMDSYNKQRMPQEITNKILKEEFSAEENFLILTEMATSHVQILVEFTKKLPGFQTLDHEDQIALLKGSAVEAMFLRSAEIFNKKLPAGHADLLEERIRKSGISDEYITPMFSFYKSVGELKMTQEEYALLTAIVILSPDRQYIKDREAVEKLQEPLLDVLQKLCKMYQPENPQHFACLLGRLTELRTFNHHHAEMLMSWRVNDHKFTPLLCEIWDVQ
Briefly: Agonist activity at FXR in mouse primary hepatocytes assessed as upregulation of BESP mRNA expression. Format: cell-based. As to conditions: Hepatocyte. Summed up:
as §2

Experiment [7] relates to HEK-293T. Kind of experiment: Induction of cAMP production in GP-BAR1-deficient HEK293T cells at 10 uM by cAMP responsive element containing luciferase reporter gene assay. The class given is functional, cell-based. The conditions noted are these: Homo sapiens. Put shortly: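 Control transfection of HEK-293T with only the pGL4.29 CRE-luciferase and pGL4.70 Renilla vectors, without GP-BAR1. 24 h after transfection, cells exposed 18 h to 10 μM compound. Luciferase normalized to Renilla.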

Experiment [8] concerns the target T5, G-protein coupled bile acid receptor 1 (Homo sapiens) (UniProt Q8TDU6).
T5 sequence (whole entry): T2 sequence (Q8TDU6 whole entry)
Kind of experiment: Transactivation of human GP-BAR1 transfected in HEK293T cells assessed as induction of intracellular cAMP production at 10 uM after 18 hrs by luciferase reporter gene assay relative to TLCA. Format: functional, cell-based. The conditions noted are these: HEK-293T. Summed up:
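HEK-293T co-transfected with human GP-BAR1 and a CRE-driven luciferase reporter. Stimulated 24 h post-transfection for 18 h at 10 μM. TLCA 10 μM as receptor-dependent reference; forskolin 10 μM as receptor-independent cAMP control. Luciferase normalized to Renilla; mean ± standard error.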

Experiment [9] deals with T6, Bile acid receptor (Homo sapiens) (UniProt Q96RI1).
T6 sequence (whole entry): T3 sequence (Q96RI1 whole entry)
Kind of experiment: Transactivation of human FXR transfected in human HepG2 cells at 10 uM by beta-galactosidase reporter gene assay relative to CDCA. Format: cell-based. The conditions noted are these: in the assay text read “luciferase reporter gene assay” for “beta-galactosidase reporter gene assay”. Put shortly: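 HepG2 cells transfected with human FXR, RXR, β-gal and hsp27 IR1-luciferase reporter. 24 h post-transfection, stimulated 18 h at 10 μM, with CDCA 10 μM as positive control. Luciferase RLU divided by β-galactosidase activity; mean ± standard error.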

Our source for the Activity, EC50 and Efficacy values is ChEMBL document CHEMBL3259647, “Design, synthesis, and biological evaluation of potent dual agonists of nuclear and membrane bile acid receptors” (J Med Chem, 2014).

The source made the active and inactive calls. The calls are words filed in the database; no cut-off is given here.

`CC[C@H]1[C@@H](O)[C@@H]2[C@H](CC[C@]3(C)[C@@H]([C@H](C)CCCOS(=O)(=O)O)CC[C@@H]23)[C@@]2(C)CC[C@@H](O)C[C@@H]12`: the outcome in experiment [1], in experiment [3] and in [6] was Active. Also, the EC50 was determined as 200 nM in [2] and 1000 nM in experiment [4]. Also, the result in experiment [5] and in experiment [7] was inactive. Also, the figures for the Efficacy in experiment [8] and in experiment [9] were 112% and 852%, respectively.
